Blank lines part the entries; values can stand above or below the molecule they belong to.
Tests used:
hnRNP A18 = biological target: T1, hnRNP A18 (Homo sapiens, UniProt Q14011); experiment: Cellular thermal shift assay; format: cell-based; conditions: read-out: EC50, hnRNP A18 protection from melting; LOX-IM-VI cells over expressing GFP-hnRNP A18; 3 h; 57°C
T1 sequence (Q14011 1-172): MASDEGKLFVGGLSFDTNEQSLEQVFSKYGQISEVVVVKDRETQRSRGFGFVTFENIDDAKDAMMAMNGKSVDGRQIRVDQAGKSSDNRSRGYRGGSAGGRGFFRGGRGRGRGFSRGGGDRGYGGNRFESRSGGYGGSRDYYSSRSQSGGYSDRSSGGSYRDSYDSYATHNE

[1] = system: colorectal carcinoma RKO cells; experiment: Cell viability; format: cell-based, human; conditions: 24 h, increasing concentrations
Procedure, shortened: (§1)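 Cells plated at 10 000 per well and exposed to increasing concentrations of test compound for 24 h. HMEC were cultured per supplier guidance. Viability was read with the ApoTox-Glo viability reagent by fluorescence at 400 nm Ex/505 nm Em. Three replicates; error bars are standard deviation.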

[2] = system: pancreatic cancer MiaPaca cells; experiment: Cell viability; format: cell-based, human; conditions: 24 h, increasing concentrations
Procedure, shortened: as §1

Glioblastoma D54 cells = experiment: Cell viability; format: cell-based, human; conditions: D54, 24 h, increasing concentrations
Procedure, shortened: as §1

[3] = system: normal human mammary epithelial HMEC cells; experiment: Cell viability; format: cell-based; conditions: 24 h
Procedure, shortened: as §1

[4] = biological target: hnRNP A18 RNA Recognition Motif (RRM) (Homo sapiens, UniProt Q14011); experiment: NMR 1H,15N-HSQC chemical shift perturbation; format: binding; conditions: 15N-labeled hnRNP A18 RRM
Procedure, shortened: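 Construct: human hnRNP A18 RRM (residues 1–92), expressed in E. coli BL21(DE3) as a His6-GB1 fusion in M9 medium with 15N-ammonium chloride, induced with 1 mM IPTG for 16 h at 18°C. Purified by denaturing Ni affinity with on-column refolding, then TEV cleavage.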

[5] = Parallel Artificial Membrane Permeability Assay; format: in vitro ADME; conditions: pH 5.0 and 6.8, room temperature, ∼4 h; data not shown
Procedure, shortened: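 Test compounds were made up as 10 mM DMSO stocks and filtered (0.2 μm). The assay used stirred PAMPA plates with GIT-0 lipid and an acceptor sink buffer. After permeation, UV spectra from 245 to 498 nm gave relative compound concentrations in the donor and acceptor compartments, from which effective permeability was derived.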

His-hnRNP A18 [6] = biological target: T2, His-hnRNP A18 (Homo sapiens, UniProt Q14011); experiment: RNA band shift; format: binding; conditions: biotinylated hnRNP A18 RNA consensus motif 1
T2 sequence (Q14011 1-172): T1 sequence (Q14011 1-172)
Procedure, shortened: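 Recombinant full-length human His-hnRNP A18 was expressed in bacteria grown at 30°C. Protein (1 μg) was preincubated 10 min with or without increasing concentrations of test compound. Biotinylated hnRNP A18 motif 1 RNA (51 nt) was then added for 10 min at room temperature. Complexes were resolved on native polyacrylamide gels, transferred to nylon and detected by chemiluminescence with streptavidin-HRP.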

GST-hnRNP A18 = biological target: T3, GST-hnRNP A18 (UniProt Q14011 1-172); experiment: fluorescence anisotropy
T3 sequence: T1 sequence (Q14011 1-172)

His-hnRNP A18 [7] = biological target: T4, His-hnRNP A18 (human, UniProt Q14011 1-172); experiment: EMSA
T4 sequence: T1 sequence (Q14011 1-172)

- EC50 (hnRNP A18): 23.8 µM
- effective permeability (Pe) [5]: > 200 nm/s
- hnRNP A18 RNA binding activity / specificity by RNA band shift (His-hnRNP A18 [6]): specifically bound hnRNP A18
Molecule: Cc1sc(NC(=O)c2ccccc2)nc1OC(=O)c1ccccc1 [VITAS STK508411]
- cell viability (relative efficacy) [1]: least effective
- cell viability (relative efficacy) [2]: least effective
- cell viability (relative efficacy) (Glioblastoma D54 cells): least effective
- toxicity to normal cells [3]: 20–40%
- chemical shift perturbations of hnRNP A18 RRM (qualitative) [4]: Chemical shift perturbations were observed

B1: hnRNP A18 motif 1 Fl (ssRNA)
RNA: GCAGAUCCAGGGUGGGAUUUUCUUGAGGAAGUUACAAAUAAGCUUGUUACA
- binding result (GST-hnRNP A18): binds

B2: hnRNP A18 motif 1 Biotin (ssRNA)
RNA: B1 RNA
- binding result (His-hnRNP A18 [7]): binds

Reference: article PMC7897483 (Nucleic Acids Research, 2021)
